This is an account of results in ChEMBL document CHEMBL1123261, “Comparative antiaggregatory activity in human platelets of a benzopyranone aci-reductone, clofibric acid, and a 2,3-dihydrobenzofuran analogue” (J Med Chem, 1986).

A word on the IC50: it is the concentration at which inhibition is half-maximal.

Some results are limits rather than exact numbers.

Format in all cases: functional, organism-based
For assay [1], the species on record is Homo sapiens. Put plainly: Compound was tested for the inhibitory activity against serotonin secretion by adenosine -Diphosphate (ADP (1-5 uM)). In outline: (§1)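 Human platelet-rich plasma (3 × 10^8/mL) prelabeled with [14C]serotonin. Inhibitor added 1 min before the inducer: ADP 1–5 μM, AA 0.2–1 mM, or U46619 0.3 μM with aspirin 1 mM. Dense-granule secretion measured as release of radioactivity. Mean IC50 ± SEM, three to nine donors.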

The species entered for assay [2] is Homo sapiens. As to the kind of experiment: Compound was tested for the inhibitory activity against human platelet aggregation by arachidonic acid (AA (0.1-1 mM)). The following applies: in the assay text read “AA (0.2-1 mM)” for “AA (0.1-1 mM)”. Put shortly:
(§2)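 Human platelet-rich plasma, count adjusted to 3 × 10^8/mL. Turbidometric (Born) aggregometry. Inhibitor added 1 min before inducer, which was used at the minimum level giving maximal aggregation. IC50 taken from change in light-transmittance amplitude after 6 min for ADP (secondary aggregation only) and 4 min for AA and U46619. U46619 samples contained aspirin 1 mM. Mean ± SEM, three to nine donors.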

The species entered for assay [3] is Homo sapiens. As to the kind of experiment: Compound was tested for the inhibitory activity against human platelet aggregation by adenosine -Diphosphate (ADP (1-5 uM)). In outline:
as §2

Assay [4] is filed under the species Homo sapiens. As to the kind of experiment: Compound was tested for the inhibitory activity against serotonin secretion by arachidonic acid (AA (0.1-1 mM)). The note with it: in the assay text read “AA (0.2-1 mM)” for “AA (0.1-1 mM)”. Put shortly:
as §1

The species named for assay [5] is Homo sapiens. Put plainly: Compound was tested for the inhibitory activity against human platelet aggregation by U46,619 (0.3 uM) + Aspirin (ASA, 1 mM). Put shortly: as §2
Assay [6] is filed under the species Homo sapiens. Put plainly: Compound was tested for the inhibitory activity against serotonin secretion by U-46,619 (0.3 uM) + Aspirin (ASA, 1 mM). Put shortly: as §1
For assay [7], the species on record is Homo sapiens. As to the kind of experiment: Compound was tested for the inhibitory activity against serotonin secretion by adenosine -Diphosphate (ADP (1-5 uM)). Put shortly:
as §1

For the molecule `O=C(O)C1Cc2cc(Cl)ccc2O1` (stereo not given), the IC50 in the assay filed under Homo sapiens [1] was found to be 419 µM; in the assay listed under Homo sapiens [2] it was 851 µM; in the assay filed under Homo sapiens [3], 533 µM; in the assay filed under Homo sapiens [4], 1010 µM; in the assay filed under Homo sapiens [5], 1480 µM; in the assay filed under Homo sapiens [6], 1440 µM.

Regarding `CC(C)(Oc1ccc(Cl)cc1)C(=O)O` [CLOFIBRIC ACID], the IC50 in the assay filed under Homo sapiens [2] was more than 3070 µM; in the assay filed under Homo sapiens [4], more than 3430 µM; in the assay filed under Homo sapiens [5], more than 4000 µM.

As for `O=c1c(O)c(O)oc2ccc(Cl)cc12`, the IC50 in the assay listed under Homo sapiens [2] stood at 739 µM; in the assay filed under Homo sapiens [7], 466 µM; in the assay filed under Homo sapiens [3] it was 363 µM; in the assay listed under Homo sapiens [4], 814 µM; in the assay listed under Homo sapiens [5], 1510 µM; in the assay filed under Homo sapiens [6], 2380 µM.
